This is a sample that favours compounds with a hit; in the whole collection about 2% have one here.
Rpn11 block = blocks the human proteasome subunit Rpn11. human 26S proteasome, Ub4-pepOG fluorescence polarization; 20S core pre-blocked with epoxomicin. 360,000 tested, 0.59% active. inhibition, % at 20 µM;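 active = inhibition at 20 µM, scaled to each plate's controls, above about 33%, limit read from the data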
Target sequence (O00487 whole entry, looked up): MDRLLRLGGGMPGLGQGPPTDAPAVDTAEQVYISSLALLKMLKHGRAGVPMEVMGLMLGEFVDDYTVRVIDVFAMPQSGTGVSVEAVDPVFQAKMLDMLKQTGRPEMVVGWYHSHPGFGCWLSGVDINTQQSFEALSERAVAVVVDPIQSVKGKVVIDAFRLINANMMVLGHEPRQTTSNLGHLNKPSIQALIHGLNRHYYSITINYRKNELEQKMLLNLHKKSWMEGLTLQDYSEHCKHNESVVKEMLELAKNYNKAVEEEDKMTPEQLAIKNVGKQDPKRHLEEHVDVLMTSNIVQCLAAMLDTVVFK
TPT1 inhibitor = C. albicans TPT1 enzyme inhibition; 300,000 tested, 0.81% active; inhibition, % at 5 µM; recombinant caTPT1, FP RNA substrate dephosphorylation;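 active = inhibition above the mean of all tested compounds plus 3 SD, set per screening campaign, cut at about 24% in these data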;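 also: plate controls were DMSO alone for no effect and ferristatin control at 100 nM for full effect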
HNF4A DNA FP = change in binding of human HNF4 alpha to DNA; HNF4a-FITC DNA binding, fluorescence polarization, 1 h; activity change, % at 10 µM; 360,000 tested, 0.3% active; AID 1224865; P41235; in the data active = activity change above about 30%, passing the limit was not always enough
ATG4B inhibitor = blocks human ATG4B protease cleavage of LC3 substrate. 340,000 tested, 0.51% active. AID 504462. ATG4B cleavage of LC3-PLA2, NBD-HPC fluorescence, 1 h. inhibition, % at 8.33 µM; in the data active = inhibition above about 40%
CSN deneddyl inh = blocks human CSN-mediated cullin deneddylation; inhibition, % at 12.5 µM; Purified CSN, SCF-Nedd8-OG deneddylation, fluorescence polarization; Q92905; 360,000 tested, 0.38% active;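 active = pattern-corrected inhibition above about 35%, with an unprinted fluorescence ratio check between 0.5 and 1.5, limit read from the data, passing the limit was not always enough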;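 also: 0% = enzyme with substrate and 100% = substrate without enzyme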
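Detection – fluorescence polarization · System – HEK293T-derived human Csn5 enzyme · Controls – substrate-only high control, full reaction low control · Timing – 90 min, room temperature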
SENP1 inh = blocks the human SENP1 SUMO protease catalytic domain. 360,000 tested, 0.21% active. Q9P0U3. recombinant SENP1 catalytic domain, CyPet-SUMO1-YPet FRET cleavage. AID 624204. inhibition, % at 10 µM;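 active = inhibition at least 30% at 10 µM, raw YFP signal under a set limit, fluorescence ratio 0.5 to 1.5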;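 also: 0% = enzyme with DMSO and 100% = no enzyme wells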
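Test system: hSENP1 catalytic domain, recombinant; Amount: 20 pM final SENP1 enzyme; Medium: Tris pH 8 buffer plus EDTA, NaCl, BME, BSA, NP40, catalase; Schedule: 50 min enzyme reaction, room temperature, light-protected; Technique: FRET fluorescence in CFP and YFP emission channels; Controls: no-enzyme wells low, DMSO-plus-enzyme wells high control.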
ATG4B conf = ATG4B (human) inhibition, single-dose confirmed; shares compounds with ATG4B inhibitor; ATG4B protease fluorescent substrate cleavage assay; inhibition, % at 8.33 µM; 320 tested, 92% active; AID 504757; in the data active = inhibition above about 39%
PLA2 counter = PLA2 (human) inhibition in ATG4B counter-screen. 1,600 tested, 66% active. AID 588402. purified PLA2, NBD-C6-HPC fluorescence, 45 min. shares compounds with ATG4B inhibitor. inhibition, % at 8.33 µM; in the data active = inhibition above about 50%
Target sequence (P04054 whole entry, looked up): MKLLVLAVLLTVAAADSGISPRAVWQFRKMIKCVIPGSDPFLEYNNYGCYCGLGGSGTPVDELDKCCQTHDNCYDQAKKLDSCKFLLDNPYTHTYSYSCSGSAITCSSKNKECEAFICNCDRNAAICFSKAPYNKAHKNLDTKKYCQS
The depositor's hits bear a star.

Results for O=C(Cn1nnc(-c2ccc(F)cc2)n1)NC(=O)NC1CCCCC1 ?
Rpn11 block: 7; HNF4A DNA FP: 0; CSN deneddyl inh: 9; SENP1 inh: 0

What do the screens show for `Cc1sc2nc3c(SC(C)C(=O)O)cc(C(=O)c4ccccc4O)cn3c(=O)c2c1C` (stereo not given)?
Rpn11 block: 6; TPT1 inhibitor: 11; HNF4A DNA FP: 5; ATG4B inhibitor: 52*; CSN deneddyl inh: 2; SENP1 inh: -13; PLA2 counter: 53*

What do the screens show for `N#Cc1c(-c2ccccc2)cc(-c2ccccc2)nc1SCCC(=O)O`?
Rpn11 block: 3; TPT1 inhibitor: -1; HNF4A DNA FP: 1; ATG4B inhibitor: 51*; CSN deneddyl inh: 4; SENP1 inh: 2; PLA2 counter: 68*

Results for Cc1cccc(-n2c(SCc3ccc(C#N)cc3)nnc2-c2c[nH]c3ccccc23)c1 ?
Rpn11 block: 5; TPT1 inhibitor: -2; HNF4A DNA FP: -1; ATG4B inhibitor: 51*; CSN deneddyl inh: 0; SENP1 inh: 2; PLA2 counter: 59*

What do the screens show for `O=S(=O)(c1ccc2c(c1)C(O)c1ccccc1CC2)C(F)(F)F` (stereo not given)?
Rpn11 block: -6; HNF4A DNA FP: 2; ATG4B inhibitor: 40*; CSN deneddyl inh: -2; SENP1 inh: 0; PLA2 counter: 60*

How did O=C(Nc1ccc([N+](=O)[O-])cc1)Nn1cnnc1 do in these assays?
Rpn11 block: -1; TPT1 inhibitor: -2; HNF4A DNA FP: 3; ATG4B inhibitor: -3; CSN deneddyl inh: 1; SENP1 inh: 4

What do the screens show for `CCN(C(=O)COC(=O)CCNS(=O)(=O)c1ccccc1F)c1c(N)n(Cc2ccccc2)c(=O)[nH]c1=O`?
Rpn11 block: -4; HNF4A DNA FP: 0; ATG4B inhibitor: 4; CSN deneddyl inh: -1; SENP1 inh: -2

What do the screens show for `COCCNC(=O)C1(C)CCCN(C(=O)c2ccc(F)cc2Cl)C1` (stereo not given)?
Rpn11 block: 0; HNF4A DNA FP: -1; CSN deneddyl inh: -6; SENP1 inh: 1

How did Cc1cc(C)c2nc(-c3ccccc3)ccc2c1 do in these assays?
Rpn11 block: 0; HNF4A DNA FP: 1; CSN deneddyl inh: 6; SENP1 inh: -2

How did CC(C)(C)c1cc(-c2csc(Nc3ccccc3)[n+]2Cc2ccc(C(=O)O)cc2)cc(C(C)(C)C)c1O do in these assays?
Rpn11 block: -1; TPT1 inhibitor: -1; HNF4A DNA FP: -16; ATG4B inhibitor: 46*; CSN deneddyl inh: 0; SENP1 inh: 1; PLA2 counter: 56*

How did Cc1cc(C)c2c(C)c(C(=O)Nc3c(C)n(C)n(-c4ccccc4)c3=O)oc2c1 do in these assays?
Rpn11 block: 0; TPT1 inhibitor: 1; HNF4A DNA FP: -2; ATG4B inhibitor: 71*; CSN deneddyl inh: 0; SENP1 inh: 0; PLA2 counter: 69*

Results for CC1Cc2ccccc2N1S(=O)(=O)c1cnc[nH]1 (stereo not given) ?
Rpn11 block: -2; TPT1 inhibitor: 1; HNF4A DNA FP: 6; ATG4B inhibitor: -1; CSN deneddyl inh: -4; SENP1 inh: 1

Results for COC(=O)[C@]12CCCCC=C1N(Cc1ccc(Cl)cc1Cl)C(=O)[C@H](CC(=O)NCC1CCCCC1)C2 ?
HNF4A DNA FP: 6; CSN deneddyl inh: 4; SENP1 inh: 1

Results for COc1cccc(-c2cnc(C(O)c3ccc(F)cc3C)[nH]2)c1 (stereo not given) ?
Rpn11 block: 0; HNF4A DNA FP: 5; CSN deneddyl inh: 3; SENP1 inh: 0

How did NC(=O)c1cc2c(s1)-c1cc(Cl)ccc1SC2 do in these assays?
Rpn11 block: -7; TPT1 inhibitor: -3; HNF4A DNA FP: 1; ATG4B inhibitor: 44*; CSN deneddyl inh: 0; SENP1 inh: -12; PLA2 counter: 36

What do the screens show for `Cc1ccc(/C=c2\s/c(=C(/C#N)C(=O)N3CCCC3)n(Cc3ccco3)c2=O)s1`?
Rpn11 block: -16; TPT1 inhibitor: 14; HNF4A DNA FP: 1; ATG4B inhibitor: 12; CSN deneddyl inh: 13; SENP1 inh: -51

Results for CCCC[C@@H]1CC2=C(C(=O)OC(C)(C)O2)[C@@H](c2ccc(F)cc2)O1 ?
HNF4A DNA FP: 3; CSN deneddyl inh: -7; SENP1 inh: 2

What do the screens show for `CCCCn1c2ccccc2c2cc(CC(N)=O)ccc21`?
Rpn11 block: -5; TPT1 inhibitor: 3; HNF4A DNA FP: -1; ATG4B inhibitor: 62*; CSN deneddyl inh: 0; SENP1 inh: -2; PLA2 counter: 74*

How did Cc1ccc(S(=O)(=O)N2CCC(C(=O)NCc3ccccc3Cl)CC2)cc1 do in these assays?
Rpn11 block: -2; TPT1 inhibitor: -3; HNF4A DNA FP: -3; ATG4B inhibitor: 46*; CSN deneddyl inh: 0; SENP1 inh: 0; ATG4B conf: 67*; PLA2 counter: 45

How did Cc1ccc(N2C(=NC(=O)c3ccccc3)SC3CS(=O)(=O)CC32)cc1 (stereo not given) do in these assays?
Rpn11 block: 1; TPT1 inhibitor: 2; HNF4A DNA FP: -4; ATG4B inhibitor: 3; CSN deneddyl inh: 3; SENP1 inh: 0

How did O=C(O)c1ccccc1-c1ccccc1C(=O)Nc1ccc(F)cc1 do in these assays?
Rpn11 block: -1; TPT1 inhibitor: 0; HNF4A DNA FP: 1; ATG4B inhibitor: -5; CSN deneddyl inh: 3; SENP1 inh: 3

How did O=C(OC1CCc2ccccc2C1=O)c1ccccc1O (stereo not given) do in these assays?
Rpn11 block: -5; TPT1 inhibitor: -4; HNF4A DNA FP: -3; ATG4B inhibitor: 77*; CSN deneddyl inh: -2; SENP1 inh: 0; PLA2 counter: 79*

What do the screens show for `CCOC(=O)C1=C(O)CSC1=Nc1ccc(Cl)cc1`?
Rpn11 block: 2; TPT1 inhibitor: -2; HNF4A DNA FP: 2; ATG4B inhibitor: -2; CSN deneddyl inh: 1; SENP1 inh: 1

What do the screens show for `COc1ccc(C)cc1S(=O)(=O)N(CC(=O)Nc1cc([N+](=O)[O-])ccc1C)c1ccc(C)c(C)c1`?
Rpn11 block: -5; TPT1 inhibitor: 0; HNF4A DNA FP: 3; ATG4B inhibitor: 77*; CSN deneddyl inh: -1; SENP1 inh: 3; PLA2 counter: 87*

Results for CCOC(=O)CSc1nc2sc(C)c(C)c2c(=O)n1C ?
Rpn11 block: 2; TPT1 inhibitor: 2; HNF4A DNA FP: -2; ATG4B inhibitor: -2; CSN deneddyl inh: 3; SENP1 inh: 2
